Measured values as given in ChEMBL document CHEMBL4229550, “An antimycobacterial pleuromutilin analogue effective against dormant bacilli” (Bioorg Med Chem, 2018).
≈ marks a conversion by molar mass, not a printed value. Calls of active or inactive are those of the source. The calls are words filed in the database; no cut-off is given here.

Legend:
Escherichia coli [1] = assay: Inhibition of protein translation/transcription in Escherichia coli S30 cell extract using circular DNA with pBESTluc after 60 mins by luciferase reporter gene assay; type: functional; details: 1 h
How it was run: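 E. coli S30 circular-DNA coupled transcription/translation kit with the pBESTluc template (firefly luciferase under the tac promoter). S30 extract, amino acids and premix are combined with compound in DMSO, and the reaction is started with DNA. Incubation is 60 min at 37 °C, stopped on ice, then luciferase luminescence is read.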

Staphylococcus aureus [2] = assay: Antibacterial activity against Staphylococcus aureus ATCC 25923 incubated for 24 hrs under aerobic condition by MABA; type: functional; details: ATCC 25923, 24 h, read-out: MIC100
How it was run: (§1)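 Mid-log cultures at OD 0.5 were exposed to serial dilutions under aerobic conditions at 37 °C for 24 h. Resazurin was then added from a 0.08% stock for 1 h. MIC100 was the lowest concentration where the dye stayed blue (pink means growth). Absorbance was also read at 570 and 600 nm.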

[3] = system: Mycolicibacterium smegmatis; assay: Antibacterial activity against Mycobacterium smegmatis ATCC 607 incubated for 48 hrs under aerobic condition by MABA; type: functional; details: ATCC 607, 48 h, read-out: MIC100
How it was run: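 Mid-log culture at OD 0.5 was incubated with serial dilutions aerobically at 37 °C for 48 h. Resazurin was then added from a 0.08% stock for 1 h. MIC100 was the lowest concentration that stayed blue; absorbance was also read at 570/600 nm.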

Escherichia coli [4] = assay: Antibacterial activity against Escherichia coli ATCC 10798 incubated for 24 hrs under aerobic condition by MABA; type: functional; details: ATCC 10798, 24 h, read-out: MIC100; how it was run: as §1
Bacillus subtilis [5] = assay: Bactericidal activity against Bacillus subtilis ATCC 6051 incubated for 24 hrs under aerobic condition by MABA; type: functional; details: ATCC 6051, 24 h
Streptococcus pneumoniae [6] = assay: Bactericidal activity against Streptococcus pneumoniae ATCC 6301 incubated for 24 hrs under aerobic condition by MABA; type: functional; details: ATCC 6301, 24 h
Staphylococcus aureus [7] = assay: Antibacterial activity against Staphylococcus aureus BAA 44 incubated for 24 hrs under aerobic condition by MABA; type: functional; details: BAA 44, 24 h, read-out: MIC100; how it was run: as §1
Staphylococcus aureus [8] = assay: Antibacterial activity against Staphylococcus aureus incubated for 24 hrs under aerobic condition by MABA; type: functional; details: read-out: MIC100
How it was run: (§2)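 Resazurin was then added from a 0.08% stock for 1 h. MIC100 was the lowest concentration where the dye stayed blue (pink means growth). Absorbance was also read at 570 and 600 nm.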

Staphylococcus aureus [9] = assay: Bactericidal activity against Staphylococcus aureus ATCC 25923 incubated for 24 hrs under aerobic condition by MABA; type: functional; details: ATCC 25923, 24 h
Streptococcus pneumoniae [10] = assay: Antibacterial activity against Streptococcus pneumoniae ATCC 6301 incubated for 24 hrs under aerobic condition by MABA; type: functional; details: ATCC 6301, 24 h, read-out: MIC100; how it was run: as §1
Escherichia coli [11] = assay: Inhibition of protein translation/transcription in Escherichia coli S30 cell extract at 0.1 ug/ml using circular DNA with pBESTluc after 60 mins by luciferase reporter gene assay; type: functional
How it was run: (§3)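 Coupled transcription/translation used E. coli S30 extract, amino acid mix and premix, with the pBESTluc template carrying firefly luciferase under the tac promoter. Compounds were added in DMSO and reactions were started with DNA. Incubation was 60 min at 37 °C, stopped on ice, and luciferase was read after adding assay substrate.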

Enterococcus faecalis [12] = assay: Antibacterial activity against Enterococcus faecalis ATCC 349 incubated for 24 hrs under aerobic condition by MABA; type: functional; details: ATCC 349, 24 h, read-out: MIC100; how it was run: as §1
Enterococcus faecalis [13] = assay: Bactericidal activity against Enterococcus faecalis ATCC 349 incubated for 24 hrs under aerobic condition by MABA; type: functional; details: ATCC 349, 24 h
Streptococcus salivarius [14] = assay: Antibacterial activity against Streptococcus salivarius […] incubated for 24 hrs under aerobic condition by MABA; type: functional; details: read-out: MIC100; how it was run: as §2
[15] = Selectivity index, ratio of IC50 for African green monkey Vero cells to MIC100 for replicating Mycobacterium tuberculosis H37Rv by MABA; type: toxicity; details: read-out: Selectivity Index
How it was run: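 Vero cells are cultured in EMEM with 10% FBS and exposed for 72 h to 0.78–200 µg/mL. Medium is switched to phenol-red-free EMEM, MTT is added, and formazan is read at 570 nm to give IC50. The selectivity index is Vero IC50 divided by the MABA MIC.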

Clostridioides difficile = assay: Bactericidal activity against Clostridium difficile ATCC 700057 incubated for 24 hrs […] by MABA; type: functional; details: ATCC 700057, 24 h
Staphylococcus aureus [16] = assay: Antibacterial activity against Staphylococcus aureus BAA 2094 incubated for 24 hrs under aerobic condition by MABA; type: functional; details: BAA 2094, 24 h, read-out: MIC100; how it was run: as §2
Klebsiella pneumoniae [17] = assay: Antibacterial activity against Klebsiella pneumoniae ATCC 12019 incubated for 24 hrs under aerobic condition by MABA; type: functional; details: ATCC 12019, 24 h, read-out: MIC100; how it was run: as §1
[18] = system: Mycobacterium tuberculosis; assay: Antibacterial activity against replicating Mycobacterium tuberculosis H37Rv incubated for 15 days under aerobic condition by MABA; type: functional; details: 360 h, read-out: MIC100
How it was run: (§4)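 Mtb H37Rv grown in 7H9/OADC at 37 °C with shaking to OD600 0.5. The 0.5-OD culture is exposed aerobically to serial dilutions for 15 days at 37 °C. Resazurin (0.02% stock) is then added for 4 h at 37 °C with shaking.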

Vero = assay: Cytotoxicity against African green monkey Vero cells assessed as reduction in cell viability after 72 hrs by MTT assay; type: cell-based; details: Chlorocebus sabaeus
How it was run: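 Vero cells were grown in complete EMEM with 10% FBS and exposed for 72 h to 0.78–200 µg/mL. The medium was then swapped for phenol-red-free EMEM and MTT was added. Formazan absorbance was read at 570 nm to give IC50.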

[19] = system: Mycolicibacterium smegmatis; assay: Bactericidal activity against Mycobacterium smegmatis ATCC 607 incubated for 48 hrs under aerobic condition by MABA; type: functional; details: ATCC 607, 48 h
Staphylococcus aureus [20] = assay: Bactericidal activity against Staphylococcus aureus BAA 1683 incubated for 24 hrs under aerobic condition by MABA; type: functional; details: BAA 1683, 24 h
Staphylococcus aureus [21] = assay: Bactericidal activity against Staphylococcus aureus incubated for 24 hrs under aerobic condition by MABA; type: functional
Klebsiella pneumoniae [22] = assay: Bactericidal activity against Klebsiella pneumoniae ATCC 12019 incubated for 24 hrs under aerobic condition by MABA; type: functional; details: ATCC 12019, 24 h
Acinetobacter baumannii [23] = assay: Antibacterial activity against Acinetobacter baumannii ATCC 19606 incubated for 24 hrs under aerobic condition by MABA; type: functional; details: ATCC 19606 = CIP 70.34 = JCM 6841, 24 h, read-out: MIC100; how it was run: as §1
Enterococcus faecalis [24] = assay: Bactericidal activity against Enterococcus faecalis ATCC 19433 incubated for 24 hrs under aerobic condition by MABA; type: functional; details: ATCC 19433, 24 h
Acinetobacter baumannii [25] = assay: Bactericidal activity against Acinetobacter baumannii ATCC 19606 incubated for 24 hrs under aerobic condition by MABA; type: functional; details: ATCC 19606 = CIP 70.34 = JCM 6841, 24 h
Staphylococcus aureus [26] = assay: Antibacterial activity against Staphylococcus aureus BAA 1683 incubated for 24 hrs under aerobic condition by MABA; type: functional; details: BAA 1683, 24 h, read-out: MIC100; how it was run: as §1
Streptococcus salivarius [27] = assay: Bactericidal activity against Streptococcus salivarius ATCC 6301 incubated for 24 hrs under aerobic condition by MABA; type: functional; details: ATCC 6301, 24 h
Enterococcus faecalis [28] = assay: Antibacterial activity against Enterococcus faecalis ATCC 19433 incubated for 24 hrs under aerobic condition by MABA; type: functional; details: ATCC 19433, 24 h, read-out: MIC100; how it was run: as §1
Bacillus subtilis [29] = assay: Antibacterial activity against Bacillus subtilis ATCC 6051 incubated for 24 hrs under aerobic condition by MABA; type: functional; details: ATCC 6051, 24 h, read-out: MIC100; how it was run: as §1
Staphylococcus aureus [30] = assay: Bactericidal activity against Staphylococcus aureus BAA 44 incubated for 24 hrs under aerobic condition by MABA; type: functional; details: BAA 44, 24 h
Staphylococcus aureus [31] = assay: Bactericidal activity against Staphylococcus aureus BAA 2094 incubated for 24 hrs under aerobic condition by MABA; type: functional; details: BAA 2094, 24 h
Escherichia coli [32] = assay: Bactericidal activity against Escherichia coli ATCC 10798 incubated for 24 hrs under aerobic condition by MABA; type: functional; details: ATCC 10798, 24 h
[33] = system: Mycobacterium tuberculosis; assay: Bactericidal activity against replicating Mycobacterium tuberculosis H37Rv incubated for 15 days under aerobic condition by MABA; type: functional; details: 360 h; how it was run: as §4
[34] = system: Mycobacterium tuberculosis; assay: Antibacterial activity against Mycobacterium tuberculosis; type: functional; details: read-out: MIC100; how it was run: as §4
Escherichia coli [35] = assay: Inhibition of protein translation/transcription in Escherichia coli S30 cell extract at 0.5 ug/ml using circular DNA with pBESTluc after 60 mins by luciferase reporter gene assay; type: functional; how it was run: as §3

CC(=O)NC[C@H]1CN(c2ccc(N3CCOCC3)c(F)c2)C(=O)O1 [LINEZOLID]
IC50 (Escherichia coli [1]): 0.05 µg/mL (≈ 0.148 µM)
MIC (Staphylococcus aureus [2]): > 25 µg/mL
MIC [3]: 0.2 µg/mL (≈ 0.593 µM)
MIC (Escherichia coli [4]): 25 µg/mL (≈ 74.1 µM)
MBC (Bacillus subtilis [5]): 6.25 µg/mL (≈ 18.5 µM)
MBC (Streptococcus pneumoniae [6]): > 25 µg/mL
MIC (Staphylococcus aureus [7]): > 25 µg/mL
MIC (Staphylococcus aureus [8]): 0.78 µg/mL (≈ 2.31 µM)
MBC (Staphylococcus aureus [9]): > 25 µg/mL
MIC (Streptococcus pneumoniae [10]): 25 µg/mL (≈ 74.1 µM)
inhibition (Escherichia coli [11]): Active
MIC (Enterococcus faecalis [12]): > 25 µg/mL
MBC (Enterococcus faecalis [13]): > 25 µg/mL
MIC (Streptococcus salivarius [14]): 3.13 µg/mL (≈ 9.28 µM)
selectivity ratio [15]: > 333
MBC (Clostridioides difficile): 3.13 µg/mL (≈ 9.28 µM)
MIC (Staphylococcus aureus [16]): > 25 µg/mL
MIC (Klebsiella pneumoniae [17]): 25 µg/mL (≈ 74.1 µM)
MIC [18]: 0.6 µg/mL (≈ 1.78 µM)
IC50 (Vero): > 200 µg/mL
MBC [19]: 0.8 µg/mL (≈ 2.37 µM)
MBC (Staphylococcus aureus [20]): 25 µg/mL (≈ 74.1 µM)
MBC (Staphylococcus aureus [21]): 1.56 µg/mL (≈ 4.62 µM)
MBC (Klebsiella pneumoniae [22]): > 25 µg/mL
MIC (Acinetobacter baumannii [23]): > 25 µg/mL
MBC (Enterococcus faecalis [24]): 25 µg/mL (≈ 74.1 µM)
MBC (Acinetobacter baumannii [25]): > 25 µg/mL
MIC (Staphylococcus aureus [26]): 12.5 µg/mL (≈ 37.1 µM)
MBC (Streptococcus salivarius [27]): > 25 µg/mL
MIC (Enterococcus faecalis [28]): 12.5 µg/mL (≈ 37.1 µM)
MIC (Bacillus subtilis [29]): 3.13 µg/mL (≈ 9.28 µM)
MBC (Staphylococcus aureus [30]): > 25 µg/mL
MBC (Staphylococcus aureus [31]): > 25 µg/mL
MBC (Escherichia coli [32]): > 25 µg/mL
MBC [33]: 1.61 µg/mL (≈ 4.77 µM)

CC[C@@H](CO)NCCN[C@@H](CC)CO [ETHAMBUTOL]
selectivity ratio [15]: > 256
MIC [18]: 0.78 µg/mL (≈ 3.82 µM)
IC50 (Vero): > 200 µg/mL

C=C[C@]1(C)C[C@@H](OC(=O)CSC(C)(C)CNC(=O)[C@H](N)CC(C)C)[C@]2(C)[C@H](C)CC[C@]3(CC[C@@H](O)[C@H]32)[C@@H](C)[C@@H]1O
MIC [34]: < 6.25 µg/mL
inhibition (Escherichia coli [11]): Active
selectivity ratio [15]: 11.4
MIC [18]: 3.06 µg/mL (≈ 5.27 µM)
IC50 (Vero): 35 µg/mL (≈ 60.3 µM)
inhibition (Escherichia coli [35]): Active
